ChEMBL document CHEMBL1781937, “Antioxydant activity of β-carboline derivatives in the LDL oxidation model” (2011)

Experiments:
[1] = Antioxidant activity against CuSO4-induced LDL-oxidation assessed as increase in lag phase of conjugated diene formation by 1.5 times measured every 10 mins for 8 hrs by spectrophotometry analysis
[2] = Antioxidant activity against copper-induced LDL-oxidation assessed as length of lag phase of oxidative procedure of LDL at 0.1 to 10 uM measured every 10 mins for 8 hrs by spectrophotometry relative to 5 uM of copper; format: functional
How it was run: (§1)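 Copper oxidation of LDL: LDL isolated by NaBr density ultracentrifugation (1.019–1.063 g/mL) and dialysed in 0.01 M PBS pH 7.4 under N2 at 4 °C. 20 µL of 16.6 µM CuSO4 is added to 160 µL LDL (125 µg protein/mL) with compound (0.1–10 µM) or PBS at 30 °C. A234 is read every 10 min for 8 h. R is the compound lag phase divided by the control lag phase.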

[3] = Antioxidant activity against copper-induced LDL-oxidation assessed as length of lag phase of oxidative procedure of LDL at 0.1 to 10 uM measured every 10 mins for 8 hrs by spectrophotometry relative to 1 uM of copper; format: functional
How it was run: as §1

[4] = Antioxidant activity in BAEC assessed as protection against air-oxidized LDL-induced cell death at 10 uM pretreated for 24 hrs before air-oxidized LDL challenge measured after 16 hrs by lactate dehydrogenase release assay (reference value: 22.76 +/- 1.53 %); format: functional, Bos taurus
[5] = Antioxidant activity against APPH-induced LDL-oxidation assessed as length of lag phase of oxidative procedure of LDL at 0.1 to 10 uM measured every 10 mins for 8 hrs by spectrophotometry relative to 1 uM of APPH; format: functional
How it was run: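 AAPH oxidation of LDL: LDL isolated by NaBr density ultracentrifugation (1.019–1.063 g/mL) and dialysed in 0.01 M PBS pH 7.4 under N2 at 4 °C. 160 µL LDL (125 µg protein/mL) is mixed with 20 µL of 2 mM AAPH and compound (0.1–10 µM) at 30 °C. Conjugated dienes are read at 234 nm every 10 min for 8 h. R is the lag phase with compound divided by the control lag phase.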

| Structure (SMILES) | ED50 [1] [µM] | Activity [2] | Ratio [3] | Activity [4] [%] | Activity [5] |
| --- | --- | --- | --- | --- | --- |
| CCCCCN1CCc2c([nH]c3ccc(CC)cc23)C1c1cccc(OC)c1 (stereo not drawn) | 9 | 1.2 | 1 |  |  |
| CCc1ccc2[nH]c3c(c2c1)CCNC3c1ccc(OC)cc1 (stereo not drawn) | 9 | 1.2 | 1 |  |  |
| CCc1ccc2[nH]c3c(c2c1)CCNC3c1cccc(O)c1 (stereo not drawn) | < 0.1 | > 5 | 2.7 | 13.31 | 2.6 |
| CCCN1CCc2c([nH]c3ccc(OCc4ccccc4)cc23)C1c1cccc(OC)c1 (stereo not drawn) | 0.1 | 4.4 | 2.4 | 13.22 | 2.4 |
| CCCN1CCc2c([nH]c3ccc(CC)cc23)C1c1cccc(OC)c1 (stereo not drawn) | 4 | 1.6 | 1.2 | 15.32 |  |
| CCC(=O)N1CCc2c([nH]c3ccc(CC)cc23)C1c1cccc(OC)c1 (stereo not drawn) | 9 | 1.2 | 1 |  |  |
| CCCN1CCc2c([nH]c3ccc(CC)cc23)C1c1ccc(OC)c(OC)c1 (stereo not drawn) | 2 | 1.8 | 1.1 |  |  |
| COc1cccc(C2NCCc3c2[nH]c2ccc(OCc4ccccc4)cc32)c1 (stereo not drawn) | 5 | 1.5 | 1.1 |  |  |
| CCCCCCCCCN1CCc2c([nH]c3ccc(CC)cc23)C1c1cccc(OC)c1 (stereo not drawn) | 9 | 1.2 | 1 |  |  |
| CCCN1CCc2c([nH]c3ccc(CC)cc23)C1c1ccc2c(c1)OCCO2 (stereo not drawn) | 9 | 1.2 | 1 |  |  |
| CCc1ccc2[nH]c3c(c2c1)CCNC3c1ccc(OC)c(OC)c1 (stereo not drawn) | 10 | 1.1 | 1 |  |  |
| CCc1ccc2[nH]c3c(c2c1)CCNC3c1cccc(OCc2ccccc2)c1 (stereo not drawn) | 7 | 1.4 | 1 | 13.29 | 1 |
| CCCN1CCc2c([nH]c3ccc(CC)cc23)C1c1cccc(O)c1 (stereo not drawn) | < 0.1 | > 5 | 2.8 | 13.2 | 2.7 |
| CCCN1CCc2c([nH]c3ccc(CC)cc23)C1c1ccc(OC)cc1 (stereo not drawn) | 3 | 1.7 | 1 |  |  |
| CCc1ccc2[nH]c3c(c2c1)CCNC3c1cc(C(C)(C)C)c(O)c(C(C)(C)C)c1 (stereo not drawn) | < 0.1 | > 5 | 2.8 | 13.26 | 2.7 |
| CCCN1CCc2c([nH]c3ccc(CC)cc23)C1c1ccc(O)c(O)c1 (stereo not drawn) | < 0.1 | > 5 | 2.7 | 13.19 | 2.7 |

| Structure (SMILES) | ED50 [1] [µM] | Activity [2] | Ratio [3] | Activity [4] [%] | Activity [5] |
| --- | --- | --- | --- | --- | --- |
| CCc1ccc2[nH]c3c(c2c1)CCNC3c1ccc(O)c(O)c1 (stereo not drawn) | < 0.1 | > 5 | 2.8 | 13.3 | 2.6 |
| CCc1ccc2[nH]c3c(c2c1)CCNC3c1ccccc1OC (stereo not drawn) | 7 | 1.4 | 1.2 |  |  |
| CCc1ccc2[nH]c3c(c2c1)CCNC3c1ccc2c(c1)OCCO2 (stereo not drawn) | 10 | 1.1 | 1 |  |  |
| CCc1ccc2[nH]c3c(c2c1)CCN(C(=O)OCc1ccccc1)C3c1cccc(OCc2ccccc2)c1 (stereo not drawn) | 10 | 1 | 1 |  |  |
| CCc1ccc2[nH]c3c(c2c1)CCNC3c1ccc(OCc2ccccc2)c(OCc2ccccc2)c1 (stereo not drawn) | 7 | 1.4 | 1 |  | 1 |
| CCc1ccc2[nH]c3c(c2c1)CCN(C)C3c1cccc(OC)c1 (stereo not drawn) | 1 | 1.9 | 1 |  |  |
| CCCN1CCc2c([nH]c3ccc(O)cc23)C1c1cccc(OC)c1 (stereo not drawn) | 0.2 | 3.2 | 1.9 | 14.02 | 2.1 |
| CCCN1CCc2c([nH]c3ccc(CC)cc23)C1c1cc(C(C)(C)C)c(O)c(C(C)(C)C)c1 (stereo not drawn) | < 0.1 | > 5 | 2.7 | 13.21 | 2.6 |
| CCc1ccc2[nH]c3c(c2c1)CCNC3c1ccc(OC)c(OC)c1OC (stereo not drawn) | 9 | 1.2 | 1 |  |  |
| CCc1ccc2[nH]c3c(c2c1)CCNC3c1cc(OC)c(OC)c(OC)c1 (stereo not drawn) | 10 | 1.1 | 1 |  |  |
| CCCN1CCc2c([nH]c3ccc(CC)cc23)C1c1ccccc1OC (stereo not drawn) | 4 | 1.6 | 1 |  |  |
| CCCN1CCc2c([nH]c3ccc(CC)cc23)C1c1ccc(OCc2ccccc2)c(OCc2ccccc2)c1 (stereo not drawn) | 3 | 1.8 | 1.3 |  |  |
| CCCN1CCc2c([nH]c3ccc(CC)cc23)C1c1cc(OC)c(OC)c(OC)c1 (stereo not drawn) | 2 | 1.8 | 1.2 |  |  |
| CCCN1CCc2c([nH]c3ccc(CC)cc23)C1c1cccc(OCc2ccccc2)c1 (stereo not drawn) | 0.1 | 4.2 | 2.2 | 13.42 | 2.3 |
| CCc1ccc2[nH]c3c(c2c1)CCNC3c1cccc(OC)c1 (stereo not drawn) | 9 | 1.2 | 1.1 |  |  |
| CCc1ccc2[nH]c3c(c2c1)CCN(C(=O)OCc1ccccc1)C3c1ccc(OCc2ccccc2)c(OCc2ccccc2)c1 (stereo not drawn) | 8 | 1.3 | 1.1 |  |  |
